Assay results reported in ChEMBL document CHEMBL1157378, “Role for cell density in antifungal drug resistance in Candida albicans biofilms” (2007).
In brackets after ≈: the same amount, converted by molar mass.

Legend:
Assay type in all cases: functional
Candida albicans [1] = experiment: Antimicrobial activity against Candida albicans SC5314 biofilms upto 12 hrs by XTT assay; details: SC5314, 12 h
Outline: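 SC5314 biofilm development followed over 72 h in polystyrene wells. At intervals the developing biofilm was exposed to fluconazole or amphotericin B, and metabolic activity was read by XTT/menadione reduction at 490 nm.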

Candida albicans [2] = experiment: Antimicrobial activity against Candida albicans FH1 at planktonic cell density of 10^3 cells/ml after 48 hrs by XTT assay; details: FH1, 48 h
Outline: (§1)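 YNB-grown yeast (50 mM glucose, room temperature, shaken, to ~2 x 10^8 cells/ml) washed into MOPS-buffered RPMI 1640 with L-glutamine and set to the stated density. Exposed to twofold serial drug dilutions (1,024 to 0.0313 µg/ml) at 37°C, 48 h (caspofungin 24 h), with drug-free controls. Read-out: XTT (0.5 g/liter) plus 1 µM menadione, formazan at 490 nm.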

Candida albicans [3] = experiment: Antimicrobial activity against Chk1 deficient Candida albicans CHK21 intact biofilms after 48 hrs by XTT assay; details: CHK21, 48 h
Outline: (§2)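 Biofilm seeded at 1 x 10^6 cells/ml in RPMI in polystyrene microtiter wells and grown 48 h at 37°C in a moist chamber. Washed once and drug added to the same well (twofold dilutions, 1,024 to 0.0313 µg/ml) for 48 h at 37°C (caspofungin 24 h). Read-out: XTT/menadione reduction at 490 nm.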

Candida albicans [4] = experiment: Antimicrobial activity against Candida albicans GDH2346 at planktonic cell density of 10^3 cells/ml after 48 hrs by XTT assay; details: GDH2346, 48 h; outline: as §1
Candida albicans [5] = experiment: Antimicrobial activity against Candida albicans SC5314 dissociated biofilms at cell density of 10^8 cells/ml after 48 hrs by XTT assay; details: SC5314, 48 h
Outline: (§3)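 Polystyrene-well biofilms (48 h, 37°C) washed, then broken up in 100 µl RPMI by scraping and aspiration. Cells used undiluted (about 2 x 10^8 cells/ml equivalent) or adjusted by A600 against a hemacytometer-calibrated yeast standard curve. Drug exposure at 37°C for 48 h (caspofungin 24 h), then XTT/menadione read at 490 nm.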

Candida albicans [6] = experiment: Antimicrobial activity against Candida albicans FH1 at planktonic cell density of 10^8 cells/ml after 48 hrs by XTT assay; details: FH1, 48 h; outline: as §1
Candida albicans [7] = experiment: Antimicrobial activity against Cdr1, Cdr2 and Mdr1 deficient Candida albicans DSY1050 at planktonic cell density of 10^8 cells/ml after 48 hrs by XTT assay; details: DSY1050, 48 h; outline: as §1
Candida albicans [8] = experiment: Antimicrobial activity against Candida albicans GDH2346 dissociated biofilms at cell density of 10^3 cells/ml after 48 hrs by XTT assay; details: GDH2346, 48 h; outline: as §3
Candida albicans [9] = experiment: Antimicrobial activity against Candida albicans FH1 dissociated biofilms at cell density of 10^3 cells/ml after 48 hrs by XTT assay; details: FH1, 48 h; outline: as §3
Candida albicans [10] = experiment: Antimicrobial activity against Candida albicans assessed as cell viability at cell density of 2 x 10^4 cells/ml preincubated for 1 hr
Candida albicans [11] = experiment: Antimicrobial activity against Chk1 deficient Candida albicans CHK21 dissociated biofilms at cell density of 10^3 cells/ml after 48 hrs by XTT assay; details: CHK21, 48 h; outline: as §3
Candida albicans [12] = experiment: Antimicrobial activity against Cdr1, Cdr2 and Mdr1 deficient Candida albicans DSY1050 at planktonic cell density of 10^3 cells/ml after 48 hrs by XTT assay; details: DSY1050, 48 h; outline: as §1
Candida albicans [13] = experiment: Antimicrobial activity against fluconazole-resistant Candida albicans FH5 intact biofilms after 48 hrs by XTT assay; details: FH5, 48 h; outline: as §2
Candida albicans [14] = experiment: Antimicrobial activity against Candida albicans FH1 dissociated biofilms at cell density of 10^8 cells/ml after 48 hrs by XTT assay; details: FH1, 48 h; outline: as §3
Candida albicans [15] = experiment: Antimicrobial activity against Candida albicans GDH2346 at planktonic cell density of 10^8 cells/ml after 48 hrs by XTT assay; details: GDH2346, 48 h; outline: as §1
Candida albicans [16] = experiment: Antimicrobial activity against fluconazole-resistant Candida albicans FH5 at planktonic cell density of 10^3 cells/ml after 48 hrs by XTT assay; details: FH5, 48 h; outline: as §1
Candida albicans [17] = experiment: Antimicrobial activity against Candida albicans SC5314 at planktonic cell density of 10^8 cells/ml after 48 hrs by XTT assay; details: SC5314, 48 h; outline: as §1
Candida albicans [18] = experiment: Antimicrobial activity against Candida albicans SC5314 intact biofilms after 48 hrs by XTT assay; details: SC5314, 48 h; outline: as §2
Candida albicans [19] = experiment: Antimicrobial activity against Candida albicans SC5314 biofilms after 24 hrs by XTT assay; details: SC5314, 24 h
Outline: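 Intact biofilms formed from 1 x 10^6 cells/ml in RPMI in polystyrene microtiter wells, 48 h at 37°C in a moist chamber, then washed once and covered with 100 µl RPMI. A twofold drug series was added in the same well for 24 h at 37°C. Metabolic activity was read by XTT (0.5 g/liter, 1 µM menadione, up to 2 h) at 490 nm.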

Candida albicans [20] = experiment: Antimicrobial activity against fluconazole-resistant Candida albicans FH5 dissociated biofilms at cell density of 10^8 cells/ml after 48 hrs by XTT assay; details: FH5, 48 h; outline: as §3
Candida albicans [21] = experiment: Antimicrobial activity against fluconazole-resistant Candida albicans FH5 dissociated biofilms at cell density of 10^3 cells/ml after 48 hrs by XTT assay; details: FH5, 48 h; outline: as §3
Candida albicans [22] = experiment: Antimicrobial activity against Candida albicans GDH2346 dissociated biofilms at cell density of 10^8 cells/ml after 48 hrs by XTT assay; details: GDH2346, 48 h; outline: as §3
Candida albicans [23] = experiment: Antimicrobial activity against fluconazole-resistant Candida albicans FH5 at planktonic cell density of 10^8 cells/ml after 48 hrs by XTT assay; details: FH5, 48 h; outline: as §1
Candida albicans [24] = experiment: Antimicrobial activity against Candida albicans GDH2346 intact biofilms after 48 hrs by XTT assay; details: GDH2346, 48 h; outline: as §2
Candida albicans [25] = experiment: Antimicrobial activity against Cdr1, Cdr2 and Mdr1 deficient Candida albicans DSY1050 dissociated biofilms at cell density of 10^3 cells/ml after 48 hrs by XTT assay; details: DSY1050, 48 h; outline: as §3
Candida albicans [26] = experiment: Antimicrobial activity against Chk1 deficient Candida albicans CHK21 dissociated biofilms at cell density of 10^8 cells/ml after 48 hrs by XTT assay; details: CHK21, 48 h; outline: as §3
Candida albicans [27] = experiment: Antimicrobial activity against Cdr1, Cdr2 and Mdr1 deficient Candida albicans DSY1050 dissociated biofilms at cell density of 10^8 cells/ml after 48 hrs by XTT assay; details: DSY1050, 48 h; outline: as §3
Candida albicans [28] = experiment: Antimicrobial activity against Cdr1, Cdr2 and Mdr1 deficient Candida albicans DSY1050 intact biofilms after 48 hrs by XTT assay; details: DSY1050, 48 h; outline: as §2
Candida albicans [29] = experiment: Antimicrobial activity against Candida albicans FH1 intact biofilms after 48 hrs by XTT assay; details: FH1, 48 h; outline: as §2
Candida albicans [30] = experiment: Antimicrobial activity against Chk1 deficient Candida albicans CHK21 at planktonic cell density of 10^3 cells/ml after 48 hrs by XTT assay; details: CHK21, 48 h; outline: as §1
Candida albicans [31] = experiment: Antimicrobial activity against Chk1 deficient Candida albicans CHK21 at planktonic cell density of 10^8 cells/ml after 48 hrs by XTT assay; details: CHK21, 48 h; outline: as §1
Candida albicans [32] = experiment: Antimicrobial activity against Candida albicans SC5314 dissociated biofilms at cell density of 10^3 cells/ml after 48 hrs by XTT assay; details: SC5314, 48 h; outline: as §3
Candida albicans [33] = experiment: Antimicrobial activity against Candida albicans SC5314 at planktonic cell density of 10^3 cells/ml after 48 hrs by XTT assay; details: SC5314, 48 h; outline: as §1

Structure (SMILES): C[C@@H]1[C@H](O)[C@@H](C)/C=C/C=C/C=C/C=C/C=C/C=C/C=C/[C@H](O[C@@H]2O[C@H](C)[C@@H](O)[C@H](N)[C@@H]2O)C[C@@H]2O[C@](O)(C[C@@H](O)C[C@@H](O)[C@H](O)CC[C@@H](O)C[C@@H](O)CC(=O)O[C@H]1C)C[C@H](O)[C@H]2C(=O)O [AMPHOTERICIN B]
- MIC80 (Candida albicans [1]): 0.125 µg/mL (≈ 0.135 µM)
- MIC80 (Candida albicans [2]): 0.125 µg/mL (≈ 0.135 µM)
- MIC80 (Candida albicans [3]): > 32 µg/mL
- MIC80 (Candida albicans [4]): 0.125 µg/mL (≈ 0.135 µM)
- MIC80 (Candida albicans [5]): > 32 µg/mL
- MIC80 (Candida albicans [6]): > 32 µg/mL
- MIC80 (Candida albicans [7]): > 32 µg/mL
- MIC80 (Candida albicans [8]): 0.5 µg/mL (≈ 0.541 µM)
- MIC80 (Candida albicans [9]): 0.125 µg/mL (≈ 0.135 µM)
- Activity (Candida albicans [10]): 80%
- MIC80 (Candida albicans [11]): 0.25 µg/mL (≈ 0.271 µM)
- MIC80 (Candida albicans [12]): 0.25 µg/mL (≈ 0.271 µM)
- MIC80 (Candida albicans [13]): > 32 µg/mL
- MIC80 (Candida albicans [14]): > 32 µg/mL
- MIC80 (Candida albicans [15]): > 32 µg/mL
- MIC80 (Candida albicans [16]): 0.25 µg/mL (≈ 0.271 µM)
- MIC80 (Candida albicans [17]): > 32 µg/mL
- MIC80 (Candida albicans [18]): > 32 µg/mL
- MIC80 (Candida albicans [19]): > 8 µg/mL
- MIC80 (Candida albicans [20]): > 32 µg/mL
- MIC80 (Candida albicans [21]): 0.25 µg/mL (≈ 0.271 µM)
- MIC80 (Candida albicans [22]): > 32 µg/mL
- MIC80 (Candida albicans [23]): > 32 µg/mL
- MIC80 (Candida albicans [24]): 32 µg/mL (≈ 34.6 µM)
- MIC80 (Candida albicans [25]): 0.25 µg/mL (≈ 0.271 µM)
- MIC80 (Candida albicans [26]): > 32 µg/mL
- MIC80 (Candida albicans [27]): > 32 µg/mL
- MIC80 (Candida albicans [28]): > 32 µg/mL
- MIC80 (Candida albicans [29]): > 32 µg/mL
- MIC80 (Candida albicans [30]): 0.125 µg/mL (≈ 0.135 µM)
- MIC80 (Candida albicans [31]): > 32 µg/mL
- MIC80 (Candida albicans [32]): 0.5 µg/mL (≈ 0.541 µM)
- MIC80 (Candida albicans [33]): 0.125 µg/mL (≈ 0.135 µM)
